Results from ChEMBL document CHEMBL6074702, “Discovery of 4-(5-Membered)Heteroarylether-6-methylpicolinamide Negative Allosteric Modulators of Metabotropic Glutamate Receptor Subtype 5” (ACS Med Chem Lett, 2024).
Activity calls are given as the source filed them. The calls are words filed in the database; no cut-off is given here.

What was measured:
[1] = Unbound fraction in rat plasma at 5 uM incubated for 6 hrs by equilibrium dialysis based LC-MS/MS analysis; type: ADME, cell-free
Summary of the method: (§1)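 Equilibrium dialysis of plasma spiked at 5 μM final against DPBS, in triplicate, 6 h at 37 °C. Samples were matrix-matched, acetonitrile-extracted with carbamazepine as internal standard, and analyzed by LC-MS/MS. fu = buffer-side/plasma-side analyte:IS peak area ratio, mean of 3 replicates.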

[2] = Unbound fraction in rat brain at 1 uM incubated for 6 hrs by equilibrium dialysis based LC-MS/MS analysis; type: ADME, tissue-based
Summary of the method: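 Naïve rat brain was homogenized in DPBS (1:3 w/w) and dialyzed against DPBS at 1 μM final, in triplicate, 6 h at 37 °C. Quantification was by LC-MS/MS. Diluted fu2 = buffer/homogenate peak area ratio, corrected to undiluted fu using the 1/4 dilution equation; mean of 3 replicates.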

[3] = Ratio of unbound drug concentration in Sprague-Dawley rat brain to plasma at 0.2 mg/kg, iv measured after 0.25 hrs by LC-MS/MS analysis; type: ADME, organism-based
Summary of the method: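 Male Sprague Dawley rats (n = 1) received a single IV dose through a jugular catheter, formulated in 10% ethanol/40% PEG400/50% DMSO at 0.5 mL/kg. Terminal plasma (K2EDTA) and whole brain were taken at 15 min. Brain was homogenized in isopropanol:water 7:3. Samples were acetonitrile-precipitated with carbamazepine as internal standard and quantified by LC-MS/MS against a plasma standard curve, with dilution correction.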

[4] = Unbound fraction in human plasma at 5 uM incubated for 6 hrs by equilibrium dialysis based LC-MS/MS analysis; type: ADME, cell-free; summary of the method: as §1
[5] = biological target: Metabotropic glutamate receptor 1 (Homo sapiens) (UniProt Q13255); experiment: Negative allosteric modulation of tetracycline-inducible human mGlu1 receptor expressed in human T-REx-293 cells by calcium mobilization assay; type: functional, cell-based
Chain of Metabotropic glutamate receptor 1 (Homo sapiens) (Q13255 19-1194 limits assumed): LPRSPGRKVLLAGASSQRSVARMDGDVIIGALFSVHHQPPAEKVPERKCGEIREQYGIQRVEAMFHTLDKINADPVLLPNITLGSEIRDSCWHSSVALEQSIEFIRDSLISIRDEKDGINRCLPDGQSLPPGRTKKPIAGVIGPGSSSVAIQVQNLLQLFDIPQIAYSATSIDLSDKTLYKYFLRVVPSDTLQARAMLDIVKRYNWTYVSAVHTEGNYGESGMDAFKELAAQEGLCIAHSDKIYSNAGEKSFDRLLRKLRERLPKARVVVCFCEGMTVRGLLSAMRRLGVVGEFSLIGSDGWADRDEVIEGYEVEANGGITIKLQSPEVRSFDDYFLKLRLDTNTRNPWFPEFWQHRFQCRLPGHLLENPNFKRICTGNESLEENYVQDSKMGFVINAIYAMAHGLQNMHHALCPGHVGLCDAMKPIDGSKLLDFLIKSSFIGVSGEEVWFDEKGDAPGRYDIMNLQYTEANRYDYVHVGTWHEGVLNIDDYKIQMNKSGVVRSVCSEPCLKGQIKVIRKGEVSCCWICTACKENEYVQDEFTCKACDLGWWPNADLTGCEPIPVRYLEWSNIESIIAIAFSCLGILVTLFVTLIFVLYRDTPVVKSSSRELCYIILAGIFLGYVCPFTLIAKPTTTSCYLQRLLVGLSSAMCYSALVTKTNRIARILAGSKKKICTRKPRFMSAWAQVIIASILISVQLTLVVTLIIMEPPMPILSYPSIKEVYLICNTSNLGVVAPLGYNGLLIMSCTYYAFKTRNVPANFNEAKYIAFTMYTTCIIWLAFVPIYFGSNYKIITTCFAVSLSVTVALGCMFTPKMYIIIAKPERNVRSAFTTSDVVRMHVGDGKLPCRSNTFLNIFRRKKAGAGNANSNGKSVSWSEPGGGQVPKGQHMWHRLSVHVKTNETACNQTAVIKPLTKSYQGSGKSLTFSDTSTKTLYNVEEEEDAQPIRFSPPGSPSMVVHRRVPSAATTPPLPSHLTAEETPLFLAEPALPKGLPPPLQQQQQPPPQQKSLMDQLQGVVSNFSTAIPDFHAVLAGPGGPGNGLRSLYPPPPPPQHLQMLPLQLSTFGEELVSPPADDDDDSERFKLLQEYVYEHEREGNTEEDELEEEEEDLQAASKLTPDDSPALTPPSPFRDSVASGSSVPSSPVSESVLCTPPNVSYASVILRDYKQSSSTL

[6] = biological target: Metabotropic glutamate receptor 2 (Homo sapiens) (UniProt Q14416); experiment: Negative allosteric modulation of human mGlu2 receptor expressed in HEK293 cells harboring GIRK by thallium flux assay; type: cell-based
[7] = biological target: Metabotropic glutamate receptor 3 (Homo sapiens) (UniProt Q14832); experiment: Negative allosteric modulation of human mGlu3 receptor expressed in HEK293 cells harboring GIRK assessed as maximal inhibition response by thallium flux assay relative to glutamate; type: cell-based; conditions: filed as negative allosteric modulator
Chain of Metabotropic glutamate receptor 3 (Homo sapiens) (Q14832 23-879 limits assumed): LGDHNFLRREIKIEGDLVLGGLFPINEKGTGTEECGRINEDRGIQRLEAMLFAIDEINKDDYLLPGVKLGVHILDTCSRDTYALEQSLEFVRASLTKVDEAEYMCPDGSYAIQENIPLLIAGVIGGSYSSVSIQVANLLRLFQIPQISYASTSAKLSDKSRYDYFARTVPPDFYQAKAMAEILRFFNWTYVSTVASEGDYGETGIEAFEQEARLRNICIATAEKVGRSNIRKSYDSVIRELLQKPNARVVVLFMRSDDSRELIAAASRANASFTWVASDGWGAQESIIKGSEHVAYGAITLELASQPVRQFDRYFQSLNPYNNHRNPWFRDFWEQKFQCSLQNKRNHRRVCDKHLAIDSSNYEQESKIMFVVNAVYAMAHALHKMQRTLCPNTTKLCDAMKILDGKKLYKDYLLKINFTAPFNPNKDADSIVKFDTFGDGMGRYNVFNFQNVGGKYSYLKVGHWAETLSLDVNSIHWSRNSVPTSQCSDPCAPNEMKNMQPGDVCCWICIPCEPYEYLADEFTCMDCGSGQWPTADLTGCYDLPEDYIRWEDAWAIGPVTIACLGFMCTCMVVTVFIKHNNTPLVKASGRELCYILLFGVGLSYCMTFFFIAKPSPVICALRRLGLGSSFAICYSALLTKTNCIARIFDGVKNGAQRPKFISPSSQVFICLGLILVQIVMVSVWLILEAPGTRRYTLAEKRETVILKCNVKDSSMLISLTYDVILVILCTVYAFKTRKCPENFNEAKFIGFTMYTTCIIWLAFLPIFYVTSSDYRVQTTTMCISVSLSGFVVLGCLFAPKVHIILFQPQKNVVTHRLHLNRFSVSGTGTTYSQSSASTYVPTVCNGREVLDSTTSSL

[8] = biological target: Metabotropic glutamate receptor 4 (Homo sapiens) (UniProt Q14833); experiment: Negative allosteric modulation of human mGlu4 receptor expressed in CHO cells co-expressing Gqi5 assessed as inhibition of glutamate induced calcium mobilization preincubated for 142 sec followed by glutamate addition at EC20 concentration for 120 sec and measured after 40 sec addition of glutamate at EC80 concentration by Fluo-4 AM dye based fluorescence assay relative to glutamate; type: functional, cell-based; conditions: time 302.0 sec
Chain of Metabotropic glutamate receptor 4 (Homo sapiens) (Q14833 whole entry): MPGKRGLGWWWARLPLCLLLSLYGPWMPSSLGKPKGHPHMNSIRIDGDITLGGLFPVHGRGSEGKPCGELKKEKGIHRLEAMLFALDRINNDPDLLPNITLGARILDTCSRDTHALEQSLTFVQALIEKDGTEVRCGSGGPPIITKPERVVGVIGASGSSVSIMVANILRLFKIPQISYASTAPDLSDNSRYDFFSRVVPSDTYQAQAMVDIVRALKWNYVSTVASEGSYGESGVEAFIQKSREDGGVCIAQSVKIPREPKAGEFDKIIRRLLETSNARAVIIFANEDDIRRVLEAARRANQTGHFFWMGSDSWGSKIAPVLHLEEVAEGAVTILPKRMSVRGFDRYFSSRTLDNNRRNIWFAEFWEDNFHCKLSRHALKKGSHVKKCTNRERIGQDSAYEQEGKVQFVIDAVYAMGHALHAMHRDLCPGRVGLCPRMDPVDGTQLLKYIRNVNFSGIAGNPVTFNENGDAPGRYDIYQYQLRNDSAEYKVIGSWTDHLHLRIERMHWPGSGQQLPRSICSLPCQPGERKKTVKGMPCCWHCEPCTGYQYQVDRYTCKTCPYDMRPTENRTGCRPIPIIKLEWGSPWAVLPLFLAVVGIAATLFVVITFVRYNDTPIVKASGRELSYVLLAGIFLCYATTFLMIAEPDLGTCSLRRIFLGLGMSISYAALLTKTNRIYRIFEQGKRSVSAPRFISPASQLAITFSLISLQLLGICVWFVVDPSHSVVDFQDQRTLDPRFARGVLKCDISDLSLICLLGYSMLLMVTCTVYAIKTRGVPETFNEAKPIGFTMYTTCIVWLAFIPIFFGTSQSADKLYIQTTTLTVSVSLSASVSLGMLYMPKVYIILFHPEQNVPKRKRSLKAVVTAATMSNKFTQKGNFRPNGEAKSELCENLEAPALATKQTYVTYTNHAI

[9] = biological target: Metabotropic glutamate receptor 7 (Homo sapiens) (UniProt Q14831); experiment: (§2) Negative allosteric modulation of human mGlu7 receptor expressed in HEK293-A co-expressing Galpha15 assessed as inhibition of DL-AP4 induced-calcium mobilization preincubated for 140 sec followed by DL-AP4 addition at EC20 concentration for 125 sec and measured after 90 sec addition of glutamate at EC80 concentration by Fluo-4 AM dye based fluorescence assay; type: functional, cell-based; conditions: time 355.0 sec
Chain of Metabotropic glutamate receptor 7 (Homo sapiens) (Q14831 whole entry): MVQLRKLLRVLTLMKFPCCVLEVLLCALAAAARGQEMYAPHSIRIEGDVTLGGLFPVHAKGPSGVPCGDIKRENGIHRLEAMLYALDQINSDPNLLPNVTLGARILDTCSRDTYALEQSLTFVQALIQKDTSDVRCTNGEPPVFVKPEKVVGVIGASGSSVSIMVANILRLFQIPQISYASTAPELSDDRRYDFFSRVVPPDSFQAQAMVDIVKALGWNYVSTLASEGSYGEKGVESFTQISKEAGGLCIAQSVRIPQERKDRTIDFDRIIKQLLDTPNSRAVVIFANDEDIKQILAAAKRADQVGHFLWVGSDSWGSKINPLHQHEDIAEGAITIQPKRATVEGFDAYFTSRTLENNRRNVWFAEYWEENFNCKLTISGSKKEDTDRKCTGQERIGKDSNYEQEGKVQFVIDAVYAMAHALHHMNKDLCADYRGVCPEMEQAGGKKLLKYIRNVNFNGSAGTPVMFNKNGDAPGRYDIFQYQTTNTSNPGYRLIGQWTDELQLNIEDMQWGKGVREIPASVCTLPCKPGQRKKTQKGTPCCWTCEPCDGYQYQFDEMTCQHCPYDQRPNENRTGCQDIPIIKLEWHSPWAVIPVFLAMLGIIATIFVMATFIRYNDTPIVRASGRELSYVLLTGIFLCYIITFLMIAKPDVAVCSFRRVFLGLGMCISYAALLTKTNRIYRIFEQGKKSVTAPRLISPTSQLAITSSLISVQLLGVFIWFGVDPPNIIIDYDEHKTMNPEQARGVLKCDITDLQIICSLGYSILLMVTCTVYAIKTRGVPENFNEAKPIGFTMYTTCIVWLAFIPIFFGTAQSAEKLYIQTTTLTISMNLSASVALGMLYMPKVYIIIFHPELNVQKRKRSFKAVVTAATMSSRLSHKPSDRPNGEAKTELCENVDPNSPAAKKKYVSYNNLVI
Summary of the method: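 HEK293 cells stably co-expressing human mGlu7 and mouse Gα15 were plated at 15,000/well in dialyzed-FBS medium and grown overnight at 37 °C. They were loaded with Fluo-4-AM (final 1.15 μM) for 50 min at RT, then read at RT in a triple-add assay with DL-AP4 as agonist. Compounds were run as 10-point 1:3 curves; ex 480/em 530 nm. Data were normalized to maximal agonist response and fitted to a four-parameter logistic equation.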

[10] = biological target: Metabotropic glutamate receptor 8 (Homo sapiens) (UniProt O00222); experiment: as §2, with “mGlu8” for “mGlu7 receptor”, “HEK293-A” for “HEK293-A co-expressing Galpha15”, “glutamate” for “DL-AP4”; type: functional, cell-based; conditions: time 355.0 sec
Chain of Metabotropic glutamate receptor 8 (Homo sapiens) (O00222 whole entry): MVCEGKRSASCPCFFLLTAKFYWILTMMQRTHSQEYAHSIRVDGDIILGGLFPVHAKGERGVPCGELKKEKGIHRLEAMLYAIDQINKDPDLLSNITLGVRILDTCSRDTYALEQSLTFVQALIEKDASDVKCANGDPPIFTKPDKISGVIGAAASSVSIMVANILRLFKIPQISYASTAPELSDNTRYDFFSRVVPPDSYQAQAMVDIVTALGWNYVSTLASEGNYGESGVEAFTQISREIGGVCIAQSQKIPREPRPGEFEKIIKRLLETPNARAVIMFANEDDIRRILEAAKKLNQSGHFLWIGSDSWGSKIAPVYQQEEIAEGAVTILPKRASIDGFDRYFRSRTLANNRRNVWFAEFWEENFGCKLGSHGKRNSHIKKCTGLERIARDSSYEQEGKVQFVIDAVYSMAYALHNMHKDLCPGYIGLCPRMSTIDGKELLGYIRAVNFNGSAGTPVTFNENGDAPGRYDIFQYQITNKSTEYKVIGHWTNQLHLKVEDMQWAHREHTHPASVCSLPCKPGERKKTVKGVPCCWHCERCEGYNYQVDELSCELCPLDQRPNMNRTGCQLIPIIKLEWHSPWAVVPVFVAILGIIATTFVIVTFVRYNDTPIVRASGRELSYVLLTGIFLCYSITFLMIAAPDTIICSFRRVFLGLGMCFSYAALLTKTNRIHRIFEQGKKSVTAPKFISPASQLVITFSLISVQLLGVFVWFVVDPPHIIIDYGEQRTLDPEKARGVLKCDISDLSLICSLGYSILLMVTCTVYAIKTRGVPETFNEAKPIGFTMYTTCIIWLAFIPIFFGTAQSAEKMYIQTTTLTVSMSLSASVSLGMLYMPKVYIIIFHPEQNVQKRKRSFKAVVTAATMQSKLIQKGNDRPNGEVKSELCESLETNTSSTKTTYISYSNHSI
Summary of the method: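 HEK293 cells stably co-expressing human mGlu8 and mouse Gα15 were plated at 15,000/well and grown overnight. Fluo-4-AM (final 1.15 μM) was loaded for 50 min at 37 °C, […]. The FDSS run was at RT: compound, then glutamate EC20, then EC80 additions. Compounds were run as 10-point 1:3 curves; ex 480/em 530 nm. Data were normalized to glutamate ECmax and fitted to a four-parameter logistic equation.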

[11] = Drug metabolism in cryopreserved human Hepatocyte assessed as amide hydrolysis mediated metabolite formation at 10 uM measured after 4 hrs; type: ADME, cell-based; conditions: hepatocytes
Summary of the method: (§3)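 Rat, dog, monkey and human hepatocytes were incubated with 10 μM compound and sampled at 0 and 4 h. Metabolites were tentatively identified by accurate-mass LC-MS (observed m/z). Retention times were taken from MS extracted ion chromatograms.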

[12] = Drug metabolism in cryopreserved rat Hepatocyte assessed as amide hydrolysis mediated metabolite formation at 10 uM measured after 4 hrs; type: ADME, cell-based; conditions: hepatocytes; summary of the method: as §3
[13] = Drug metabolism in cryopreserved dog Hepatocyte assessed as amide hydrolysis mediated metabolite formation at 10 uM measured after 4 hrs; type: ADME, cell-based, Canis lupus familiaris; conditions: hepatocytes; summary of the method: as §3
[14] = Drug metabolism in cryopreserved cynomolgus monkey Hepatocyte assessed as amide hydrolysis mediated metabolite formation at 10 uM measured after 4 hrs; type: ADME, cell-based, Macaca fascicularis; conditions: hepatocytes; summary of the method: as §3

Question: What does the source list for `Cc1cc(Oc2cnn(C)c2C(F)(F)F)cc(C(=O)Nc2ccc(F)cn2)n1`?
Answer: Fu [1]: Not_determined(Unstable); Fu [2]: 0.002; K(p,uu,brain) [3]: Not_determined(Unstable)

Question: With `Cc1cc(Oc2cnn(C)c2C(F)(F)F)cc(C(=O)Nc2nc(C)cs2)n1` as the compound, how does the Fu [1] read?
Answer: The Fu was “Not_determined(Unstable)”.

Question: What about the Fu [4] of the same compound?
Answer: Its Fu is 0.004.

Question: What about the Fu [2] of the same compound?
Answer: The Fu was 0.003.

Question: What about the “K(p,uu,brain)” value [3] of the same compound?
Answer: The value was “Not_determined(Unstable)”.

Question: Which Fu [1] does the source give for `Cc1cc(Oc2ccnn2C)cc(C(=O)Nc2nc(C)cs2)n1` here?
Answer: The Fu was 0.219.

Question: With `Cc1cccc(NC(=O)c2cc(Oc3cc(C)nn3C)cc(C)n2)n1` as the compound, how does the Fu [1] read?
Answer: The Fu was “Not_determined(Unstable)”.

Question: And the “K(p,uu,brain)” value [3]?
Answer: The value was “Not_determined(Unstable)”.

Question: For `Cc1cccc(NC(=O)c2cc(Oc3ccnn3C)cc(C)n2)n1`, which Fu [1] is on record?
Answer: Its Fu is “Not_determined(Unstable)”.

Question: And the “K(p,uu,brain)” value [3]?
Answer: Its value is “Not_determined(Unstable)”.

Question: Which results are given for `Cc1cc(Oc2cnn(C)c2)cc(C(=O)Nc2ccc(F)cn2)n1`?
Answer: Activity [5]: inactive; Activity [6]: inactive; Imax [7]: 58%; Activity [8]: inactive; Activity [9]: inactive; Activity [10]: inactive; Drug metabolism [11]: metabolite_detected; Drug metabolism [12]: metabolite_detected; Drug metabolism [13]: metabolite_detected; Drug metabolism [14]: metabolite_detected

Question: For `Cc1cccc(NC(=O)c2cc(Oc3cnn(C)c3C(F)(F)F)cc(C)n2)n1`, which Fu [1] is on record?
Answer: Its Fu is “Not_determined(Unstable)”.

Question: And the “K(p,uu,brain)” value [3]?
Answer: Its value is “Not_determined(Unstable)”.
